This is an account of results in paper PMC2750823 (Molecular cancer therapeutics, 2009).

The test system of series [1] is RS11846 human lymphoma cell line. As to the kind of experiment: Apoptosis, Annexin V-FITC and propidium iodide assay. The class given is cell-based. The note with it: read-out: RS11846 EC50 (Annexin V-FITC and propidium iodide assay).
Series [2] in a line: Liver microsomal stability. Type of series: in vitro ADME. As to conditions: rat, microsomes, 4 µM, pH 7.4. (In general: Liver microsomes are vesicles of endoplasmic reticulum, rich in cytochrome P450 enzymes.)
In series [3] the test system is H460 human lung cancer cell line. Briefly: Cell viability, ATP-LITE assay. Type of series: cell-based. As to conditions: NCI-H460, 72 h, read-out: H460 EC50. The gist of the method:
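H460 cells were grown in F12 or RPMI1640 with 5 mM L-glutamine, 5% FBS and penicillin/streptomycin, then plated at 2000 cells/well. After 24 h, fresh 5% medium was added, followed by test compound at final concentrations in 0.1% DMSO. Viability was read with ATP-LITE after 72 h of treatment, and data were normalized to DMSO-treated cells.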

The subject of series [4] is PC3ML cells. As to the kind of experiment: Cell viability, ATP-LITE assay. Type of series: cell-based. As to conditions: Homo sapiens, PC3-ML, 72 h, read-out: PC3ML EC50. The gist of the method:
(§1)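 Human cancer cells are grown in F12 or RPMI1640 medium with 5 mM L-glutamine, 5% FBS and penicillin/streptomycin. Cells are seeded at densities chosen by doubling time. Fresh 5% serum medium is added, and test compound is applied 24 h after seeding at varied concentrations in 0.1% DMSO. After 72 h, ATP is read with ATP-LITE reagent and normalized to DMSO-treated controls.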

For series [5], the system named is RS11846 human lymphoma cell line. Briefly: Cell viability, ATP-LITE assay. The class given is cell-based. The note with it: 72 h, read-out: RS11846 EC50 (ATP-LITE assay). A digest of the protocol: as §1
Series [6] is described as follows: Plasma stability. As to conditions: rat, 100 µM. The class given is in vitro ADME.
Series [7] relates to Mcl-1. The note with it: cited from earlier work.
For series [8], the system named is H1299. The note with it: cited from earlier work.
Series [9] has as its system H1299 cells. As to the kind of experiment: Cell viability, ATP-LITE assay. Type of series: cell-based. The note with it: Homo sapiens, NCI-H1299, 72 h, read-out: H1299 EC50.

A word on the EC50: it is the concentration needed to bring the measured effect to its halfway point. Take `Cc1cc2c(C(C)C)c(O)c(O)cc2c(O)c1-c1c(C)cc2c(C(C)C)c(O)c(O)cc2c1O` [Apogossypol]: the EC50 in series [1] worked out at 8.6 µM; in [3], 5.8 µM; in series [4], 10.3 µM; in [5], 5 µM. In series [2], the “Microsomal Stability (T=1 hr)” value is reported as 60%. For the same molecule, the “Plasma Stability (T=1 hr)” value in series [6] came to 53%.
For the molecule `CN(C)CC[C@H](CSc1ccccc1)Nc1ccc(S(=O)(=O)NC(=O)c2ccc(N3CCN(Cc4ccccc4-c4ccc(Cl)cc4)CC3)cc2)cc1[N+](=O)[O-]` [ABT-737], the “effectiveness against Mcl-1” value in series [7] is on record as “not effective”. In addition, the “killing Mcl-1 overexpressing cell lines such as the H1299” value in series [8] is recorded as “not effective”.
`Cc1cc2c(C(C)C)c(O)c(O)c(C=O)c2c(O)c1-c1c(C)cc2c(C(C)C)c(O)c(O)c(C=O)c2c1O` [Gossypol]: the EC50 in [1] was 4.23 µM; in [9] it was 6 µM; in series [3] it was 3 µM; in [4] it was 3.1 µM; in [5], 2.2 µM.
